Experimental data reported in ChEMBL document CHEMBL5352453, “Hit-to-lead optimization of a 2-aminobenzimidazole series as new candidates for chagas disease” (Eur J Med Chem, 2023).

Tests used:
Trypanosoma cruzi = test: Antitrypanosomal activity against Trypanosoma cruzi Tulahuen CL2 amastigotes expressing beta galactosidase infected in human MRC5 cells assessed as reduction in parasite burden using chlorophenol red beta-D-galactopyranoside as substrate and measured after 7 days by spectrophotometric analysis; assay type: functional, organism-based; conditions: Tulahuen CL2, MRC5, 168 h
Procedure, shortened: (§1)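 T. cruzi Tulahuen CL2 β-galactosidase strain grown in MRC-5 cells (MEM, 5% heat-inactivated FCS, 37 °C, 5% CO2). MRC-5 cells (4 x 10^3/well) plus parasites (4 x 10^4/well) exposed 7 days to 4-fold dilutions from 64 µM down; final DMSO <1%. CPRG with Nonidet added, absorbance at 540 nm after 4 h. IC50 calculated against untreated-infected (100%) and non-infected (0%) controls. SI = MRC-5 CC50/IC50.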

[1] = Metabolic stability in CD1 mouse liver microsomes assessed as intrinsic clearance measured upto 60 mins by LC-MS/MS analysis; assay type: ADME; conditions: read-out: CLH
Procedure, shortened: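 CD1 mouse liver microsomes at 0.25 mg/mL, compound at 0.5 µM, pH 7.4, 37 °C, started with NADPH. Sampled at 0, 5, 10, 20, 30 and 60 min and quenched with acetonitrile:methanol containing tolbutamide. Measured by LC-MS/MS; CLint (k × 1000/0.25, µL/min/mg) derived by non-linear regression of % remaining over time.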

[2] = Selectivity index, ratio of CC50 for cytotoxicity against human MRC5 cells to EC50 for Trypanosoma cruzi Tulahuen CL2 amastigotes expressing beta galactosidase infected in human MRC5 cells; assay type: toxicity, cell-based; conditions: read-out: Selectivity Index; procedure, shortened: as §1

## O=C(Cc1ccc(Cl)cc1)Nc1nc2ccccc2[nH]1
Trypanosoma cruzi
  IC50: > 64 µM

## CCCn1c(NC(=O)Cc2ccc(Cl)cc2)nc2ccccc21
[1]
  microsomal CLint: 3090 µL/min/mg
Trypanosoma cruzi
  IC50: 1.89 µM

## CCCn1c(NC(=O)Cc2ccc(Cl)cc2)nc2ccc(F)cc21
[1]
  microsomal CLint: 1590 µL/min/mg
[2]
  selectivity ratio: 102
Trypanosoma cruzi
  IC50: 0.56 µM

## CCCn1c(NC(=O)Cc2ccc(F)cc2)nc2ccccc21
Trypanosoma cruzi
  IC50: 2.1 µM

## CCCn1c(NC(=O)Nc2ccc(Cl)cc2)nc2ccccc21
Trypanosoma cruzi
  IC50: > 64 µM

## CCCn1c(NC(=O)Cc2ccc(F)cc2)nc2ccc(C(=O)NCOC)cc21
[1]
  microsomal CLint: 128 µL/min/mg
[2]
  selectivity ratio: 7
Trypanosoma cruzi
  IC50: 8.3 µM

## CC(C)(C)Cn1c(NC(=O)c2cccnc2)nc2cc(F)c(F)cc21
[1]
  microsomal CLint: 131 µL/min/mg
[2]
  selectivity ratio: > 80
Trypanosoma cruzi
  IC50: 0.8 µM

## CCCn1c(NC(=O)c2cccnc2)nc2cccnc21
[1]
  microsomal CLint: 275 µL/min/mg
[2]
  selectivity ratio: > 15
Trypanosoma cruzi
  IC50: 4.4 µM

## Cn1nncc1C(=O)Nc1nc2ccc(C#N)cc2n1CC(F)(F)F
[2]
  selectivity ratio: > 3
Trypanosoma cruzi
  IC50: 24 µM

## CN(C)c1ccc(C(=O)Nc2nc3ccc(C#N)cc3n2CC(F)(F)F)cn1
[2]
  selectivity ratio: > 7
Trypanosoma cruzi
  IC50: 8.6 µM

## CCCn1c(NC(=O)Cc2ccc(F)cc2)nc2ccc(C(=O)N3CCOCC3)cc21
[1]
  microsomal CLint: 23 µL/min/mg
[2]
  selectivity ratio: > 2
Trypanosoma cruzi
  IC50: 35 µM

## N#Cc1ccc2nc(NC(=O)c3ccnc(C(F)(F)F)c3)n(CC(F)F)c2c1
[2]
  selectivity ratio: 24
Trypanosoma cruzi
  IC50: 0.51 µM

## CCCn1c(NC(=O)c2ccccn2)nc2cccnc21
[1]
  microsomal CLint: 265 µL/min/mg
[2]
  selectivity ratio: > 8
Trypanosoma cruzi
  IC50: 8.4 µM

## CCCn1c(NC(=O)Cc2ccc(F)cc2)nc2ccc(C(=O)O)cc21
[2]
  selectivity ratio: 1
Trypanosoma cruzi
  IC50: > 64 µM

## N#Cc1ccc2nc(NC(=O)c3ccc(C(F)(F)F)nc3)n(C3CC3)c2c1
[1]
  microsomal CLint: 1350 µL/min/mg
Trypanosoma cruzi
  IC50: > 64 µM

## Cn1ncc(C(=O)Nc2nc3ccc(C#N)cc3n2CC(F)(F)F)n1
[2]
  selectivity ratio: 1
Trypanosoma cruzi
  IC50: 64 µM

## Cc1ccc(C(=O)Nc2nc3ccc(C#N)cc3n2CC(F)(F)F)cn1
[2]
  selectivity ratio: 1
Trypanosoma cruzi
  IC50: 64 µM

## COCCn1c(NC(=O)c2ccc(C(F)(F)F)nc2)nc2ccc(C#N)cc21
[2]
  selectivity ratio: 1
Trypanosoma cruzi
  IC50: 64 µM

## CCCn1c(NC(=O)Cc2ccc(F)cc2)nc2ccc(C(=O)NC)cc21
[1]
  microsomal CLint: 66 µL/min/mg
[2]
  selectivity ratio: 1
Trypanosoma cruzi
  IC50: 34 µM

## O=C(Nc1nc2cc(F)ccc2n1C1CCOCC1)c1cccnc1
[1]
  microsomal CLint: 26 µL/min/mg
[2]
  selectivity ratio: 5
Trypanosoma cruzi
  IC50: 8.5 µM

## CCCn1c(NC(=O)c2cccc(C(F)(F)F)n2)nc2cccnc21
[1]
  microsomal CLint: 285 µL/min/mg
[2]
  selectivity ratio: > 27
Trypanosoma cruzi
  IC50: 2.4 µM

## O=C(Nc1nc2ccc(F)cc2n1CC(F)(F)F)c1cccnc1
[1]
  microsomal CLint: 98 µL/min/mg
[2]
  selectivity ratio: 13
Trypanosoma cruzi
  IC50: 4.2 µM

## O=C(Cc1ccc(Cl)cc1)Nc1nc2ccccc2s1
Trypanosoma cruzi
  IC50: > 64 µM

## CCCn1c(CCNC(=O)Cc2ccc(Cl)cc2)nc2ccccc21
Trypanosoma cruzi
  IC50: 33 µM

## CCCn1c(NC(=O)c2cccnc2)nc2cc(F)c(F)cc21
[1]
  microsomal CLint: 446 µL/min/mg
[2]
  selectivity ratio: > 30
Trypanosoma cruzi
  IC50: 2.1 µM

## O=C(Nc1nc2cncnc2n1CC(F)(F)F)c1ccnc(C(F)(F)F)c1
[2]
  selectivity ratio: 5
Trypanosoma cruzi
  IC50: 1.1 µM

## CCCn1c(NC(=O)Cc2ccc(Cl)cc2)nc2ccc(C#N)cc21
[1]
  microsomal CLint: 226 µL/min/mg
[2]
  selectivity ratio: > 3
Trypanosoma cruzi
  IC50: 24 µM

## CCCn1c(NC(=O)c2cccc(C(F)(F)F)n2)nc2ccc(F)cc21
[1]
  microsomal CLint: 467 µL/min/mg
[2]
  selectivity ratio: > 28
Trypanosoma cruzi
  IC50: 2.3 µM

## Cn1nc(C(F)(F)F)cc1C(=O)Nc1nc2cncnc2n1CC(F)(F)F
[2]
  selectivity ratio: 7
Trypanosoma cruzi
  IC50: 0.59 µM

## CCCn1c(NC(=O)Cc2cc(F)ccc2F)nc2ccccc21
Trypanosoma cruzi
  IC50: 2.2 µM

## CCCn1c(NS(=O)(=O)c2ccc(Br)cc2)nc2ccccc21
Trypanosoma cruzi
  IC50: > 64 µM

## N#Cc1ccc2nc(NC(=O)c3cnc(C(F)(F)F)nc3)n(CC(F)(F)F)c2c1
[2]
  selectivity ratio: 8
Trypanosoma cruzi
  IC50: 0.24 µM

## CCCn1c(NC(=O)c2cccnc2)nc2ccc(C#N)cc21
[1]
  microsomal CLint: 200 µL/min/mg
[2]
  selectivity ratio: > 4
Trypanosoma cruzi
  IC50: 18 µM

## CCCn1c(NC(=O)Cc2ccc(F)cc2)nc2cc(F)c(F)cc21
[1]
  microsomal CLint: 399 µL/min/mg
[2]
  selectivity ratio: > 121
Trypanosoma cruzi
  IC50: 0.53 µM

## N#Cc1ccc2nc(NC(=O)c3ccnc(C(F)(F)F)c3)n(CCF)c2c1
[2]
  selectivity ratio: 1
Trypanosoma cruzi
  IC50: 49 µM

## CCCn1c(NC(=O)Cc2ccc(F)cc2)nc2ccc(C(=O)OC)cc21
[1]
  microsomal CLint: 1250 µL/min/mg
[2]
  selectivity ratio: 35
Trypanosoma cruzi
  IC50: 0.53 µM

## CC(C)(C)Cn1c(NC(=O)c2cccnc2)nc2ccc(C#N)cc21
[1]
  microsomal CLint: 87 µL/min/mg
[2]
  selectivity ratio: > 7
Trypanosoma cruzi
  IC50: 8.7 µM

## Cn1nccc1C(=O)Nc1nc2cc(S(C)(=O)=O)ccc2n1CC(F)(F)F
[2]
  selectivity ratio: 6
Trypanosoma cruzi
  IC50: 2.2 µM

## CCCn1c(NCc2ccc(F)cc2)nc2cc(F)ccc21
Trypanosoma cruzi
  IC50: 25 µM

## O=C(Nc1nc2cncnc2n1CC(F)(F)F)c1ccc(C(F)(F)F)nc1
[2]
  selectivity ratio: 6
Trypanosoma cruzi
  IC50: 0.51 µM

## CC(C)(C)Cn1c(NC(=O)c2ccc(C(F)(F)F)nc2)nc2ccc(C#N)cc21
[2]
  selectivity ratio: > 1
Trypanosoma cruzi
  IC50: 52 µM

## O=C(Nc1nc2cc(F)ccc2n1C1CCNCC1)c1cccnc1
[2]
  selectivity ratio: 3
Trypanosoma cruzi
  IC50: 9.2 µM

## CCCn1c(NC(=O)Cc2ccc(F)cc2)nc2ccc(C(=O)N3CCCC3)cc21
[2]
  selectivity ratio: > 8
Trypanosoma cruzi
  IC50: 8.5 µM

## CCCn1c(NC(=O)Cc2cc(F)ccc2F)nc2cc(F)c(F)cc21
[1]
  microsomal CLint: 389 µL/min/mg
[2]
  selectivity ratio: 52
Trypanosoma cruzi
  IC50: 0.58 µM

## N#Cc1ccc2nc(NC(=O)c3cc(C(F)(F)F)nn3CC(=O)O)n(CC(F)(F)F)c2c1
[2]
  selectivity ratio: 1
Trypanosoma cruzi
  IC50: 64 µM

## Cn1nccc1C(=O)Nc1nc2cc(CO)ccc2n1CC(F)(F)F
[2]
  selectivity ratio: 1
Trypanosoma cruzi
  IC50: 64 µM

## CCCn1c(NC(=O)Cc2ccc(F)cc2)nc2c(F)cccc21
[1]
  microsomal CLint: 715 µL/min/mg
[2]
  selectivity ratio: 1
Trypanosoma cruzi
  IC50: > 64 µM

## CCCn1c(NC(=O)c2ccc(F)cc2)nc2ccc(F)cc21
Trypanosoma cruzi
  IC50: > 64 µM

## O=C(Nc1nc2cncnc2n1CC(F)(F)F)c1cc(C(F)(F)F)n[nH]1
[2]
  selectivity ratio: 4
Trypanosoma cruzi
  IC50: 7.5 µM

## CCCn1c(NC(=O)Cc2ccc(Cl)cc2)nc2cc(C(F)(F)F)ccc21
[1]
  microsomal CLint: 283 µL/min/mg
[2]
  selectivity ratio: 15
Trypanosoma cruzi
  IC50: 0.74 µM

## O=C(Nc1nc2cc(F)ccc2n1C1CCOCC1)c1ccc(C(F)(F)F)nc1
[1]
  microsomal CLint: 23 µL/min/mg
[2]
  selectivity ratio: > 2
Trypanosoma cruzi
  IC50: 35 µM

## N#Cc1ccc2nc(NC(=O)c3ccnn3C3CC3)n(CC(F)(F)F)c2c1
[2]
  selectivity ratio: 3
Trypanosoma cruzi
  IC50: 0.99 µM

## Cn1cc(C(=O)Nc2nc3ccc(C#N)cc3n2CC(F)(F)F)cn1
[2]
  selectivity ratio: 1
Trypanosoma cruzi
  IC50: 64 µM

## Cc1cc(C(=O)Nc2nc3ccc(C#N)cc3n2CC(F)(F)F)[nH]n1
[2]
  selectivity ratio: 1
Trypanosoma cruzi
  IC50: 36 µM

## CCCn1ccnc1NC(=O)Cc1ccc(F)cc1
Trypanosoma cruzi
  IC50: 35 µM

## CCCn1c(NC(=O)c2ccc(C(F)(F)F)nc2)nc2cccnc21
[2]
  selectivity ratio: 15
Trypanosoma cruzi
  IC50: 3.2 µM

## CCCn1c(NC(=O)Cc2ccc(F)cc2)nc2cccnc21
[1]
  microsomal CLint: 1500 µL/min/mg
[2]
  selectivity ratio: > 49
Trypanosoma cruzi
  IC50: 1.3 µM

## O=C(Nc1nc2ccc(F)cc2n1C1CC1)c1cccnc1
[1]
  microsomal CLint: 160 µL/min/mg
[2]
  selectivity ratio: > 2
Trypanosoma cruzi
  IC50: 34 µM

## CCCn1c(NC(=O)Cc2ccc(Cl)cc2)nc2cc(F)ccc21
[1]
  microsomal CLint: 1510 µL/min/mg
[2]
  selectivity ratio: > 70
Trypanosoma cruzi
  IC50: 0.92 µM
